Assay results from ChEMBL document CHEMBL4616671, “Identification of N-Phenyl-7H-pyrrolo[2,3-d]pyrimidin-4-amine Derivatives as Novel, Potent, and Selective NF-κB Inducing Kinase (NIK) Inhibitors for the Treatment of Psoriasis” (J Med Chem, 2020).

What was measured:
[1] = molecular target: T1, Mitogen-activated protein kinase kinase kinase 14 (Homo sapiens, UniProt Q99558); assay: Inhibition of recombinant N-terminal GST-fused human NIK (319 to 947 residues) expressed in baculovirus expression system incubated for 120 mins in presence of ATP by ADP-glo based luminescence assay
Procedure, shortened: (§1)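 ADP-Glo luminescence assay with recombinant human MAP3K14. Buffer: Tris pH 7.5, 2 mM DTT, 2 mM MgCl₂, 100 µM Na₃VO₄, 0.02 mg/mL BSA, 5% DMSO; ATP 10 µM. Reaction 120 min at room temperature; ADP-Glo reagent 40 min, then detection reagent 40 min. Mean ± SD from two independent experiments.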
Target sequence in this assay (Q99558 whole entry, the tested form may be a part): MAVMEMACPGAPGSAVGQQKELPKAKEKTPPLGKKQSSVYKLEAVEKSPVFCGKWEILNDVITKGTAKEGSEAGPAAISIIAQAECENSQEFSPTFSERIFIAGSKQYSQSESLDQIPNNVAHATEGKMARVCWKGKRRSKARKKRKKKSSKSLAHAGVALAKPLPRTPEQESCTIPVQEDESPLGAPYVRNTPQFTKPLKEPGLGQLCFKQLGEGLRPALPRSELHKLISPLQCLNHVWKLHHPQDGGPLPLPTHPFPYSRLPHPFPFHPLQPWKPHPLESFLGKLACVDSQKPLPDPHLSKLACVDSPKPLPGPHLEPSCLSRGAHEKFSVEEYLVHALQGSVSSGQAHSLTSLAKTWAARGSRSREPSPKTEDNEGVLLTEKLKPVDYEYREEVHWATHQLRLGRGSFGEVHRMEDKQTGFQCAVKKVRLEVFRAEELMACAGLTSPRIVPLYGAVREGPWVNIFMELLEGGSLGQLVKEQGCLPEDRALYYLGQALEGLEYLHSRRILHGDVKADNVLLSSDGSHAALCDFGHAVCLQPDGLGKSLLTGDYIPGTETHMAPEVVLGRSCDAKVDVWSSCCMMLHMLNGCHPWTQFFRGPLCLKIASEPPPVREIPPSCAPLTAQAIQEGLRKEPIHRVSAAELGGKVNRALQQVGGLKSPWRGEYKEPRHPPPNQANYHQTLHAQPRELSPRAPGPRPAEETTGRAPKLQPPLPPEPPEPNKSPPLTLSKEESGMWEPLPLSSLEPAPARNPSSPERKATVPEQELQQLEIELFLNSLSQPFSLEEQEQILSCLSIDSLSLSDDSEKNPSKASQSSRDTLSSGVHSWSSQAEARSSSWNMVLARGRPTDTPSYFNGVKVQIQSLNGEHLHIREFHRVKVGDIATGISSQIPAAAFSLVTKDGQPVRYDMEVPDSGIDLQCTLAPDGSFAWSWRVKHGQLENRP

T-cell [2] = assay: Antiinflammatory activity in mouse T cells assessed as inhibition of conA-induced induced T cell proliferation at 0.4 uM incubated for 48 hrs by CCK8 assay relative to control; type: functional
T-cell [3] = assay: Antiinflammatory activity in mouse T cells assessed as inhibition of conA-induced induced T cell proliferation at 2 uM incubated for 48 hrs by CCK8 assay relative to control; type: functional
J774 = assay: Antiinflammatory activity in mouse J774 cells assessed as inhibition of LPS-induced NO production at 1 uM preincubated for 2 hrs followed by LPS stimulation and measured after 22 hrs by Griess reagent based assay relative to control; type: functional
Procedure, shortened: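 J774 macrophages seeded at 2*10^4 cells/mL, 24 h at 37 °C 5% CO₂; compound in DMSO at 1 µM, 3 replicate wells, 2 h pre-incubation, then LPS at 1 ug/mL final for 22 h. Supernatant nitrite read with Griess reagent at 540 nm against a sodium nitrite standard curve. Inhibition % = (model − compound)/(model − control) NO ×100; mean ± SD, three independent experiments.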

T-cell [4] = assay: Growth inhibition of mouse T cells at 10 uM after 48 hrs by CCK8 assay; type: cell-based
Procedure, shortened: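 Unstimulated mouse splenic T cells exposed to compound at 10 µM. Growth read by CCK-8 absorbance; […]. Mean ± SD, three independent experiments.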

[5] = molecular target: T1, Mitogen-activated protein kinase kinase kinase 14; assay: Inhibition of recombinant N-terminal GST-fused human NIK (319 to 947 residues) expressed in baculovirus expression system assessed as residual activity at 1 uM incubated for 120 mins in presence of ATP by ADP-glo based luminescence assay relative to control
Target sequence in this assay (Q99558 whole entry, looked up, the tested form may be a part): as the sequence (Q99558 whole entry, the tested form may be a part) above

[6] = Intrinsic clearance in dog liver microsomes assessed as per mg of protein incubated for 10 mins followed by potassium phosphate buffer addition and measured after 5 to 60 mins by LC-MS/MS analysis; type: ADME, Canis lupus familiaris, Microsome; settings: read-out: CLH
Procedure, shortened: (§2)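 Rat, dog, monkey or human liver microsomes pre-incubated with compound at 37 °C for 10 min; reaction started after pre-warming and stopped at 5, 15, 30, 60 min with chilled quench containing tolbutamide and labetalol. No-cofactor control in 100 mM potassium phosphate for 60 min. LC-MS/MS analysis; first-order fit: k = −slope, T1/2 = 0.693/k, CLint = k/microsomal protein concentration.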

[7] = molecular target: T1, Mitogen-activated protein kinase kinase kinase 14; assay: Inhibition of NIK (unknown origin); procedure, shortened: as §1
Target sequence in this assay (Q99558 whole entry, the tested form may be a part): as above

[8] = molecular target: T1, Mitogen-activated protein kinase kinase kinase 14; assay: Inhibition of NIK in human BEAS2B cells assessed as reduction in LPS-induced IL-6 level preincubated for 8 hrs followed by LPS stimulation and measured after 24 hrs by ELISA; type: cell-based
Procedure, shortened: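 BEAS-2B cells were grown in DMEM with 10% FBS, seeded at 5000 cells/well, and cultured 24 h at 37 °C in 5% CO2. Compounds were given at 7 concentrations from 10 μM to 0.014 μM (3 replicate wells), with dexamethasone as positive control. After 8 h, LPS (20 μg/mL solution) was added for 24 h. Supernatant IL-6 was read by human IL-6 ELISA; two biological replicates.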
Target sequence in this assay (Q99558 whole entry, looked up, the tested form may be a part): as the sequence (Q99558 whole entry, the tested form may be a part) above

[9] = Intrinsic hepatic clearance in rat; type: ADME; settings: in vivo
Procedure, shortened: (§3)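 Scaled from microsomal intrinsic clearance: CLint,in vitro × microsomal protein per g liver × liver weight per kg body weight.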

[10] = Intrinsic hepatic clearance in dog; type: ADME, Canis lupus familiaris; settings: in vivo; procedure, shortened: as §3
[11] = Intrinsic hepatic clearance in human; type: ADME; procedure, shortened: as §3
[12] = Intrinsic hepatic clearance in monkey; type: ADME, Macaca mulatta; settings: rhesus monkey, in vivo; procedure, shortened: as §3
[13] = Elimination half life in rat liver microsomes incubated for 10 mins followed by potassium phosphate buffer addition and measured after 5 to 60 mins by LC-MS/MS analysis; type: ADME, Microsome; settings: read-out: beta t1/2; procedure, shortened: as §2
[14] = Elimination half life in dog liver microsomes incubated for 10 mins followed by potassium phosphate buffer addition and measured after 5 to 60 mins by LC-MS/MS analysis; type: ADME, Canis lupus familiaris, Microsome; settings: read-out: beta t1/2; procedure, shortened: as §2
[15] = Elimination half life in human liver microsomes incubated for 10 mins followed by potassium phosphate buffer addition and measured after 5 to 60 mins by LC-MS/MS analysis; type: ADME, Microsome; settings: read-out: beta t1/2; procedure, shortened: as §2
[16] = Intrinsic clearance in monkey liver microsomes assessed as per mg of protein incubated for 10 mins followed by potassium phosphate buffer addition and measured after 5 to 60 mins by LC-MS/MS analysis; type: ADME, Macaca mulatta, Microsome; settings: rhesus monkey, read-out: CLH; procedure, shortened: as §2
[17] = Intrinsic clearance in human liver microsomes assessed per mg of protein incubated for 10 mins followed by potassium phosphate buffer addition and measured after 5 to 60 mins by LC-MS/MS analysis; type: ADME, Microsome; settings: read-out: CLH; procedure, shortened: as §2
[18] = Elimination half life in monkey liver microsomes incubated for 10 mins followed by potassium phosphate buffer addition and measured after 5 to 60 mins by LC-MS/MS analysis; type: ADME, Macaca mulatta, Microsome; settings: rhesus monkey, read-out: beta t1/2; procedure, shortened: as §2
[19] = Intrinsic clearance in rat liver microsomes assessed as per mg of protein incubated for 10 mins followed by potassium phosphate buffer addition and measured after 5 to 60 mins by LC-MS/MS analysis; type: ADME, Microsome; settings: read-out: CLH; procedure, shortened: as §2

| IC50 [1] | Structure (SMILES) | inhibition at 0.4 µM (T-cell [2]) | inhibition at 2 µM (T-cell [3]) | inhibition at 1 µM (J774) | also measured |
| --- | --- | --- | --- | --- | --- |
| 2240 nM | CC(O)(C#Cc1ccc(N2CCOCC2)c(Nc2ncnc3[nH]ccc23)c1)C1CCCC1 (configuration not stated) | – | – | – | – |
| 34.5 nM | CCN1CCN(c2ccc(C#CC(C)(O)c3nccs3)cc2Nc2ncnc3[nH]ccc23)CC1 (configuration not stated) | 24.1% | 33.7% | 67.4% | – |
| > 10000 nM | CC(O)(C#Cc1ccc(N2CCOCC2)c(Nc2c(Cl)cnc3[nH]ccc23)c1)c1nccs1 (configuration not stated) | – | – | – | – |
| 12 nM | C[C@@](O)(C#Cc1ccc(N2CCOCC2)c(Nc2ncnc3[nH]ccc23)c1)c1nccs1 | 37.6% | 61.2% | 100% | Activity (T-cell [4]): Toxic |
| 50.4 nM | CC(O)(C#Cc1ccc(N2CCOCC2)c(Nc2ncnc3[nH]ccc23)c1)c1cccs1 (configuration not stated) | – | – | – | – |
| 2710 nM | CC(C)(O)C#Cc1ccc(N2CCOCC2)c(Nc2ncnc3[nH]ccc23)c1 | – | – | – | – |
| 179 nM | CC(O)(C#Cc1ccc(N2CCOCC2)c(Nc2ncnc3sccc23)c1)c1nccs1 (configuration not stated) | – | – | – | – |
| 17.8 nM | CC(=O)N1CCN(c2ccc(C#CC(C)(O)c3nccs3)cc2Nc2ncnc3[nH]ccc23)CC1 (configuration not stated) | 16.2% | 31.5% | 29.3% | – |
| 107 nM | CC(O)(C#Cc1ccc(N2CCCC2)c(Nc2ncnc3[nH]ccc23)c1)c1nccs1 (configuration not stated) | – | – | – | – |
| 1380 nM | CC(O)(C#Cc1ccc(N2CCOCC2)c(Nc2c(F)cnc3[nH]ccc23)c1)c1nccs1 (configuration not stated) | – | – | – | – |
| 136 nM | C[C@](O)(C#Cc1ccc(N2CCOCC2)c(Nc2ncnc3[nH]ccc23)c1)c1nccs1 | 39.5% | 60.1% | 74.3% | Activity (T-cell [4]): Non-Toxic |
| 6.59 nM | CC(O)(C#Cc1ccc(N2CCOCC2)c(Nc2ccnc3[nH]ccc23)c1)c1nccs1 (configuration not stated) | 19% | 50.2% | 60.4% | – |
| 78.3 nM | CN1CCN(c2ccc(C#CC(C)(O)c3nccs3)cc2Nc2ncnc3[nH]ccc23)CC1 (configuration not stated) | 33% | 43.7% | 78.5% | – |
| 8.63 nM | CC(O)(C#Cc1ccc(N2CCOCC2)c(Nc2ncnc3[nH]ncc23)c1)c1nccs1 (configuration not stated) | 14.8% | 24.7% | 35.9% | – |
| 47.9 nM | CC(O)(C#Cc1ccc(N2CCNCC2)c(Nc2ncnc3[nH]ccc23)c1)c1nccs1 (configuration not stated) | 20.3% | 39.9% | 68% | – |
| 15.3 nM | CC(O)(C#Cc1ccc(N2CCC(N3CCOCC3)CC2)c(Nc2ncnc3[nH]ccc23)c1)c1nccs1 (configuration not stated) | 32.2% | 34.5% | 57.7% | – |
| 60.1 nM | CN1CCCN(c2ccc(C#CC(C)(O)c3nccs3)cc2Nc2ncnc3[nH]ccc23)CC1 (configuration not stated) | 35.5% | 47.7% | 67.3% | – |

Continued, compound first:

| Structure (SMILES) | IC50 [1] | inhibition at 0.4 µM (T-cell [2]) | inhibition at 2 µM (T-cell [3]) | inhibition at 1 µM (J774) | also measured |
| --- | --- | --- | --- | --- | --- |
| CN1CCC(Oc2ccc(C#CC(C)(O)c3nccs3)cc2Nc2ncnc3[nH]ccc23)CC1 (configuration not stated) | 705 nM | – | – | – | – |
| CN(C)CCN(C)c1ccc(C#CC(C)(O)c2nccs2)cc1Nc1ncnc2[nH]ccc12 (configuration not stated) | 484 nM | – | – | – | – |
| C[C@H]1CN(c2ccc(C#CC(C)(O)c3nccs3)cc2Nc2ncnc3[nH]ccc23)CCN1 (some centres not stated) | 69.2 nM | 38% | 49.5% | 62.9% | – |
| COCCN(C)c1ccc(C#CC(C)(O)c2nccs2)cc1Nc1ncnc2[nH]ccc12 (configuration not stated) | 72.4 nM | 13.3% | 27.9% | 48% | – |
| OC1(C#Cc2ccc(N3CCOCC3)c(Nc3ncnc4[nH]ccc34)c2)CCCCC1 | 1270 nM | – | – | – | – |
| O=C(Nc1ccc(N2CCOCC2)c(Nc2ncnc3[nH]ccc23)c1)C1CCCC1 | – | – | – | – | Activity [5]: 77.3% |
| CCS(=O)(=O)N1CCN(c2ccc(C#CC(C)(O)c3nccs3)cc2Nc2ncnc3[nH]ccc23)CC1 (configuration not stated) | 8.22 nM | 14% | 32.5% | 34.5% | – |
| CC(O)(C(=O)Nc1ccc(N2CCOCC2)c(Nc2ncnc3[nH]ccc23)c1)c1nccs1 (configuration not stated) | 1400 nM | – | – | – | – |
| OC1(C#Cc2ccc(N3CCOCC3)c(Nc3ncnc4[nH]ccc34)c2)CCCC1 | 645 nM | – | – | – | – |
| CC(O)(C#Cc1ccc(N2CC3CC2CN3)c(Nc2ncnc3[nH]ccc23)c1)c1nccs1 (configuration not stated) | 200 nM | – | – | – | – |
| CC(O)(C#Cc1cccc(Nc2ncnc3[nH]ccc23)c1)c1nccs1 (configuration not stated) | 1640 nM | – | – | – | – |
| CC(O)(C#Cc1ccc(N2CCOCC2)c(Nc2ccnc(N)n2)c1)c1nccs1 (configuration not stated) | 11.4 nM | 27.4% | 31.4% | 58.5% | – |
| CC(O)(C#Cc1ccc(OC2CCOCC2)c(Nc2ncnc3[nH]ccc23)c1)c1nccs1 (configuration not stated) | 112 nM | 19.9% | 42.9% | 68.3% | – |
| CC(O)(C#Cc1ccc(N2CCN(S(=O)(=O)C3CC3)CC2)c(Nc2ncnc3[nH]ccc23)c1)c1nccs1 (configuration not stated) | 16.2 nM | 16.9% | 32.3% | 37.2% | – |
| CN(C)c1ccc(C#CC(C)(O)c2nccs2)cc1Nc1ncnc2[nH]ccc12 (configuration not stated) | 22.5 nM | – | – | – | – |
| C[C@@H]1CN(c2ccc(C#CC(C)(O)c3nccs3)cc2Nc2ncnc3[nH]ccc23)CCN1 (some centres not stated) | 209 nM | – | – | – | – |
| CC(O)(C#Cc1ccc2c(c1)N(c1nc(N)ncc1Cl)CC2)c1nccs1 (configuration not stated) | 4.7 nM | 19% | 59.6% | 43.9% | microsomal CLint [6]: 192 µL/min/mg; Ki [7]: 0.4 nM; inhibition [8]: Dose-dependent effect; CLH [9]: 254 mL/min/kg; CLH [10]: 276 mL/min/kg; CLH [11]: 38.6 mL/min/kg; CLH [12]: 300 mL/min/kg; half-life [13]: 9.82 min; half-life [14]: 7.22 min; half-life [15]: 33.9 min; microsomal CLint [16]: 208 µL/min/mg; microsomal CLint [17]: 40.8 µL/min/mg; half-life [18]: 6.66 min; microsomal CLint [19]: 141 µL/min/mg |
| O=C(Nc1ccc(N2CCOCC2)c(Nc2ncnc3[nH]ccc23)c1)NC1CCCC1 | – | – | – | – | Activity [5]: 76.4% |
